Test results: ChEMBL document CHEMBL1240400, “Comparative in vitro activities of nemonoxacin (TG-873870), a novel nonfluorinated quinolone, and other quinolones against clinical isolates” (2010)
Converted amounts (≈) assume the structure as drawn.

Key:
Format in all cases: functional
Staphylococcus aureus [1] = experiment: Antibacterial activity against methicillin susceptible Staphylococcus aureus by broth dilution method
Staphylococcus aureus [2] = experiment: Antibacterial activity against ciprofloxacin susceptible and methicillin resistant Staphylococcus aureus by broth dilution method
Summary of the method: (§1)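 Clinical isolates tested by CLSI broth microdilution in panels holding serial twofold drug dilutions in cation-adjusted Mueller-Hinton broth. Final inoculum 5 × 10^5 CFU/ml was made from a 0.5 McFarland suspension. Plates were incubated overnight at 35°C in ambient air, and the MIC was read as the lowest concentration inhibiting growth. Quality control strains were included in each run.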

Staphylococcus aureus [3] = experiment: Antibacterial activity against ciprofloxacin and methicillin resistant Staphylococcus aureus by broth dilution method; summary of the method: as §1
Staphylococcus = experiment: Antibacterial activity against methicillin resistant coagulase negative Staphylococcus by broth dilution method
[4] = test system: Staphylococcus epidermidis; experiment: Antibacterial activity against methicillin resistant coagulase negative Staphylococcus epidermidis by broth dilution method
Enterococcus faecalis [5] = experiment: Antibacterial activity against Enterococcus faecalis by broth dilution method
Enterococcus faecalis [6] = experiment: Antibacterial activity against vancomycin resistant Enterococcus faecalis by broth dilution method
Enterococcus faecium [7] = experiment: Antibacterial activity against Enterococcus faecium by broth dilution method; summary of the method: as §1
Enterococcus faecium [8] = experiment: Antibacterial activity against vancomycin resistant Enterococcus faecium by broth dilution method; summary of the method: as §1
Escherichia coli [9] = experiment: Antibacterial activity against ciprofloxacin resistant Escherichia coli by broth dilution method; summary of the method: as §1
Escherichia coli [10] = experiment: Antibacterial activity against ciprofloxacin susceptible Escherichia coli by broth dilution method
Summary of the method: (§2)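 Broth microdilution per CLSI in panels spanning a dilution range of each agent. Cation-adjusted Mueller-Hinton broth, final inoculum 5 × 10^5 CFU/ml from a 0.5 McFarland suspension. Incubated overnight at 35°C in ambient air, with quality control strains in each run. MIC reported; values at or below the lowest concentration tested are given as that concentration.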

Klebsiella pneumoniae = experiment: Antibacterial activity against Klebsiella pneumoniae by broth dilution method; summary of the method: as §2
Enterobacter cloacae = experiment: Antibacterial activity against Enterobacter cloacae by broth dilution method
Proteus mirabilis = experiment: Antibacterial activity against Proteus mirabilis by broth dilution method
Citrobacter freundii = experiment: Antibacterial activity against Citrobacter freundii by broth dilution method; summary of the method: as §2
Streptococcus pneumoniae [11] = experiment: Antibacterial activity against Levofloxacin susceptible Streptococcus pneumoniae by broth dilution method
Summary of the method: (§3)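 Streptococcus pneumoniae clinical isolates tested by CLSI broth microdilution. A 0.5 McFarland suspension was diluted into Mueller-Hinton broth with 3% lysed horse blood, then tested against serial drug dilutions. Plates were incubated overnight at 35°C in ambient air, and the MIC was read as the lowest inhibitory concentration. Quality control strains were included in each run.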

Streptococcus pneumoniae [12] = experiment: Antibacterial activity against Levofloxacin resistant Streptococcus pneumoniae by broth dilution method; summary of the method: as §3
Streptococcus pyogenes = experiment: Antibacterial activity against Streptococcus pyogenes by broth dilution method
Summary of the method: (§4)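 Streptococci were tested by CLSI broth microdilution in Mueller-Hinton broth with 3% lysed horse blood, seeded from a 0.5 McFarland suspension. Incubated overnight at 35°C in ambient air, with quality control strains in each run. MIC taken over a per-agent dilution range.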

Streptococcus agalactiae = experiment: Antibacterial activity against Streptococcus agalactiae by broth dilution method; summary of the method: as §4
Streptococcus viridans = experiment: Antibacterial activity against Streptococcus viridans by broth dilution method; summary of the method: as §4
Acinetobacter baumannii = experiment: Antibacterial activity against Acinetobacter baumannii by broth dilution method; summary of the method: as §2
Pseudomonas aeruginosa = experiment: Antibacterial activity against Pseudomonas aeruginosa by broth dilution method
Haemophilus influenzae = experiment: Antibacterial activity against Haemophilus influenzae by broth dilution method
Summary of the method: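 Broth microdilution per CLSI using Haemophilus Test Medium broth, seeded from a 0.5 McFarland suspension. Incubated overnight at 35°C in ambient air, with quality control strains in each run. MIC read against a tested dilution range; values at the low limit are given as the lowest concentration.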

Neisseria gonorrhoeae [13] = experiment: Antibacterial activity against ciprofloxacin resistant Neisseria gonorrhoeae isolates by broth dilution method
Summary of the method: (§5)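 Neisseria gonorrhoeae clinical isolates tested by CLSI broth microdilution in Mueller-Hinton broth with 3% lysed horse blood, inoculated from a 0.5 McFarland suspension. Plates were incubated overnight at 35°C in 5% CO2, and the MIC was read as the lowest inhibitory concentration. Quality control strains were included in each run.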

Neisseria gonorrhoeae [14] = experiment: Antibacterial activity against levofloxacin resistant Neisseria gonorrhoeae isolates by broth dilution method; summary of the method: as §5
Neisseria gonorrhoeae [15] = experiment: Antibacterial activity against moxifloxacin resistant Neisseria gonorrhoeae isolates by broth dilution method; summary of the method: as §5

`C[C@H]1COc2c(N3CCN(C)CC3)c(F)cc3c(=O)c(C(=O)O)cn1c23.C[C@H]1COc2c(N3CCN(C)CC3)c(F)cc3c(=O)c(C(=O)O)cn1c23.O` [LEVOFLOXACIN] showed an MIC50 (Staphylococcus aureus [1]) of 0.25 µg/mL, an MIC90 (Staphylococcus aureus [1]) of 1 µg/mL and an MIC50 (Staphylococcus aureus [2]) of 0.25 µg/mL. It also gave an MIC90 (Staphylococcus aureus [2]) of 0.25 µg/mL, an MIC50 (Staphylococcus aureus [3]) of 16 µg/mL and an MIC90 (Staphylococcus aureus [3]) of 16 µg/mL. The MIC50 (Staphylococcus) was 0.5 µg/mL, the MIC90 (Staphylococcus) was 8 µg/mL and the MIC50 [4] was 0.5 µg/mL. For the same compound, the MIC90 [4] was 8 µg/mL, the MIC50 (Enterococcus faecalis [5]) was 2 µg/mL and the MIC90 (Enterococcus faecalis [5]) was greater than 16 µg/mL. The MIC50 (Enterococcus faecalis [6]) was 2 µg/mL, the MIC50 (Enterococcus faecium [7]) was greater than 16 µg/mL and the MIC90 (Enterococcus faecium [7]) was greater than 16 µg/mL. It also gave an MIC (Enterococcus faecium [8]) of 2 µg/mL, an MIC50 (Escherichia coli [9]) greater than 16 µg/mL and an MIC90 (Escherichia coli [9]) greater than 16 µg/mL. For the same compound, the MIC50 (Escherichia coli [10]) was 0.5 µg/mL, the MIC90 (Escherichia coli [10]) was 1 µg/mL and the MIC50 (Klebsiella pneumoniae) was 2 µg/mL. It also gave an MIC90 (Klebsiella pneumoniae) greater than 16 µg/mL, an MIC50 (Enterobacter cloacae) of 2 µg/mL and an MIC90 (Enterobacter cloacae) of 16 µg/mL. It also gave an MIC50 (Proteus mirabilis) of 2 µg/mL, an MIC90 (Proteus mirabilis) greater than 16 µg/mL and an MIC50 (Citrobacter freundii) of 0.12 µg/mL. The MIC90 (Citrobacter freundii) was 2 µg/mL, the MIC50 (Streptococcus pneumoniae [11]) was 1 µg/mL and the MIC90 (Streptococcus pneumoniae [11]) was 2 µg/mL. The MIC50 (Streptococcus pneumoniae [12]) was 16 µg/mL, the MIC90 (Streptococcus pneumoniae [12]) was greater than 16 µg/mL and the MIC50 (Streptococcus pyogenes) was 1 µg/mL. It also gave an MIC90 (Streptococcus pyogenes) of 2 µg/mL, an MIC50 (Streptococcus agalactiae) of 1 µg/mL and an MIC90 (Streptococcus agalactiae) of 2 µg/mL. The MIC50 (Streptococcus viridans) was 1 µg/mL, the MIC90 (Streptococcus viridans) was 2 µg/mL and the MIC50 (Acinetobacter baumannii) was 2 µg/mL. The MIC90 (Acinetobacter baumannii) was 16 µg/mL, the MIC50 (Pseudomonas aeruginosa) was 8 µg/mL and the MIC90 (Pseudomonas aeruginosa) was greater than 16 µg/mL. It also gave an MIC50 (Haemophilus influenzae) of 0.25 µg/mL, an MIC90 (Haemophilus influenzae) of 8 µg/mL and an MIC (Neisseria gonorrhoeae [13]) of 2 µg/mL. For the same compound, the MIC (Neisseria gonorrhoeae [14]) was 1 µg/mL and the MIC (Neisseria gonorrhoeae [15]) was 0.5 µg/mL.

Work on `CN(C)c1cc(NC(=O)CNC(C)(C)C)c(O)c2c1C[C@H]1C[C@H]3[C@H](N(C)C)C(O)=C(C(N)=O)C(=O)[C@@]3(O)C(O)=C1C2=O` [TIGECYCLINE] yielded an MIC50 (Staphylococcus aureus [1]) of 0.12 µg/mL (≈ 0.205 µM), an MIC90 (Staphylococcus aureus [1]) of 0.25 µg/mL (≈ 0.427 µM) and an MIC50 (Staphylococcus aureus [2]) of 0.25 µg/mL (≈ 0.427 µM). It also gave an MIC90 (Staphylococcus aureus [2]) of 0.25 µg/mL (≈ 0.427 µM), an MIC50 (Staphylococcus aureus [3]) of 0.25 µg/mL (≈ 0.427 µM) and an MIC90 (Staphylococcus aureus [3]) of 0.5 µg/mL (≈ 0.854 µM). It also gave an MIC50 (Staphylococcus) of 0.25 µg/mL (≈ 0.427 µM), an MIC90 (Staphylococcus) of 0.5 µg/mL (≈ 0.854 µM) and an MIC50 [4] of 0.25 µg/mL (≈ 0.427 µM). The MIC90 [4] was 0.5 µg/mL (≈ 0.854 µM), the MIC50 (Enterococcus faecalis [5]) was 0.25 µg/mL (≈ 0.427 µM) and the MIC90 (Enterococcus faecalis [5]) was 0.25 µg/mL (≈ 0.427 µM). The MIC50 (Enterococcus faecalis [6]) was 0.25 µg/mL (≈ 0.427 µM), the MIC90 (Enterococcus faecalis [6]) was 0.25 µg/mL (≈ 0.427 µM) and the MIC50 (Enterococcus faecium [7]) was 0.06 µg/mL (≈ 0.102 µM). The MIC90 (Enterococcus faecium [7]) was 0.12 µg/mL (≈ 0.205 µM), the MIC50 (Enterococcus faecium [8]) was 0.06 µg/mL (≈ 0.102 µM) and the MIC90 (Enterococcus faecium [8]) was 0.12 µg/mL (≈ 0.205 µM). For the same compound, the MIC50 (Escherichia coli [9]) was 0.25 µg/mL (≈ 0.427 µM), the MIC90 (Escherichia coli [9]) was greater than 8 µg/mL and the MIC50 (Escherichia coli [10]) was 0.25 µg/mL (≈ 0.427 µM). It also gave an MIC90 (Escherichia coli [10]) of 0.5 µg/mL (≈ 0.854 µM), an MIC50 (Klebsiella pneumoniae) of 0.5 µg/mL (≈ 0.854 µM) and an MIC90 (Klebsiella pneumoniae) of 1 µg/mL (≈ 1.71 µM). It also gave an MIC50 (Enterobacter cloacae) of 0.5 µg/mL (≈ 0.854 µM), an MIC90 (Enterobacter cloacae) of 2 µg/mL (≈ 3.41 µM) and an MIC50 (Proteus mirabilis) of 2 µg/mL (≈ 3.41 µM). The MIC90 (Proteus mirabilis) was 4 µg/mL (≈ 6.83 µM), the MIC (Citrobacter freundii) was 0.25 µg/mL (≈ 0.427 µM) and the MIC50 (Citrobacter freundii) was 0.25 µg/mL (≈ 0.427 µM). For the same compound, the MIC90 (Citrobacter freundii) was 0.5 µg/mL (≈ 0.854 µM), the MIC (Streptococcus pneumoniae [11]) was 0.08 µg/mL (≈ 0.137 µM) and the MIC50 (Streptococcus pneumoniae [11]) was 0.03 µg/mL (≈ 0.0512 µM). The MIC90 (Streptococcus pneumoniae [11]) was 0.06 µg/mL (≈ 0.102 µM), the MIC50 (Streptococcus pneumoniae [12]) was 0.06 µg/mL (≈ 0.102 µM) and the MIC90 (Streptococcus pneumoniae [12]) was 0.06 µg/mL (≈ 0.102 µM). For the same compound, the MIC50 (Streptococcus pyogenes) was 0.03 µg/mL (≈ 0.0512 µM), the MIC90 (Streptococcus pyogenes) was 0.06 µg/mL (≈ 0.102 µM) and the MIC (Streptococcus agalactiae) was 0.03 µg/mL (≈ 0.0512 µM). It also gave an MIC50 (Streptococcus agalactiae) of 0.03 µg/mL (≈ 0.0512 µM), an MIC90 (Streptococcus agalactiae) of 0.06 µg/mL (≈ 0.102 µM) and an MIC50 (Streptococcus viridans) of 0.06 µg/mL (≈ 0.102 µM). For the same compound, the MIC90 (Streptococcus viridans) was 0.12 µg/mL (≈ 0.205 µM), the MIC50 (Acinetobacter baumannii) was 1 µg/mL (≈ 1.71 µM) and the MIC90 (Acinetobacter baumannii) was 2 µg/mL (≈ 3.41 µM). It also gave an MIC50 (Pseudomonas aeruginosa) of 8 µg/mL (≈ 13.7 µM), an MIC90 (Pseudomonas aeruginosa) greater than 8 µg/mL and an MIC50 (Haemophilus influenzae) of 0.5 µg/mL (≈ 0.854 µM). For the same compound, the MIC90 (Haemophilus influenzae) was 1 µg/mL (≈ 1.71 µM).
